Reference: ChEMBL document CHEMBL1122077, “Synthesis and cardiovascular activity of a new series of cyclohexylaralkylamine derivatives related to perhexiline” (1982)

Experiments:
Sus scrofa [1] = species: Sus scrofa; experiment: Antagonism of calcium-induced contraction of a depolarized coronary in pig; assay type: functional; design: unit not given beside the values
How it was run: (§1)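 Helical pig coronary strips (2–2.5 cm long, 3–4 mm wide) at 0.5 g resting tension in modified Krebs-Henseleit (1.25 mmol/L CaCl2), depolarized, contracted with calcium. Antagonist added 30 min beforehand. Result as pA2 (Arunlakshana–Schild) or pD2' (Ariens–Van Rossum, for noncompetitive antagonism).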

Rattus norvegicus [2] = species: Rattus norvegicus; experiment: Alpha-adrenolytic activity (pA2) on the descending thoracic branch of the rat aorta; assay type: functional
How it was run: (§2)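 Rat aortic strips held at 2 g resting tension, left about 2 h to stabilize; antagonist put in the bath 30 min before agonist challenge. pA2 by Arunlakshana–Schild analysis as developed by Miesch et al.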

Canis familiaris [3] = experiment: In vivo percent coronary flow in Mongrel dogs after administration at 3 mg/Kg (iv); assay type: functional, Canis lupus familiaris
How it was run: (§3)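 Overnight-fasted mongrel dogs of either sex (15–25 kg), pentobarbital 25 mg/kg iv (maintenance 1 mg/kg iv) plus levopromazine 0.5 mg/kg im. Femoral-vein injections at 0.3–1 and 3 mg/kg; coronary flow increase given as percent of the period before the 3 mg/kg injection.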

Sus scrofa [4] = species: Sus scrofa; experiment: Antagonism of calcium-induced contraction on the depolarized coronary of pig; Insoluble; assay type: functional, organism-based; how it was run: as §1
Canis familiaris [5] = experiment: In vivo percent coronary flow in Mongrel dogs after administering 3 mg/Kg (iv) of the compound; Insoluble; assay type: functional, organism-based; settings: Canis lupus familiaris; how it was run: as §3
Rattus norvegicus [6] = species: Rattus norvegicus; experiment: Alpha-adrenolytic activity (pA2) on the descending thoracic branch of the rat aorta; Insoluble; assay type: functional, organism-based; how it was run: as §2
Rattus norvegicus [7] = species: Rattus norvegicus; experiment: Alpha-adrenolytic activity on the descending thoracic branch of the rat aorta; assay type: functional
How it was run: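 Isolated aorta preparation set at 2 g resting tension and stabilized about 2 h. Antagonist was added to the bath 30 min before the assay. Competitive antagonism was expressed as pA2 (Arunlakshana–Schild method). Noncompetitive antagonism was expressed as pD2' (Ariens–Van Rossum calculation).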

SMILES: Cl.c1ccc(C(CCNC2CCCCC2)C2CCCCC2)cc1 (stereo not given)
- Ca2+ antagonism (Sus scrofa [1]): 5.8
- Alpha-adrenolytic activity (Rattus norvegicus [2]): 6.8
- Coronary flow (Canis familiaris [3]): 156

SMILES: C1CCC(NCCCCC(C2CCCCC2)C2CCCCC2)CC1
- Ca2+ antagonism (Sus scrofa [4]): Insoluble
- Coronary flow (Canis familiaris [5]): Insoluble
- Alpha-adrenolytic activity (Rattus norvegicus [6]): Insoluble

SMILES: COc1ccc(CCNCCC23CC4CC(CC(C4)C2)C3)cc1OC.Cl
- Alpha-adrenolytic activity (Rattus norvegicus [7]): 7.35
- Ca2+ antagonism (Sus scrofa [1]): 4.8
- Coronary flow (Canis familiaris [3]): 133

SMILES: C1CCC(NC(C2CCCCC2)C2CCCCC2)CC1.Cl
- Ca2+ antagonism (Sus scrofa [1]): 5.45
- Alpha-adrenolytic activity (Rattus norvegicus [2]): 6.2
- Coronary flow (Canis familiaris [3]): 194

SMILES: CC(Cc1ccc(O)cc1)NCC(c1ccccc1)C1CCCCC1.O=[N+]([O-])O (stereo not given)
- Alpha-adrenolytic activity (Rattus norvegicus [7]): 6.35
- Ca2+ antagonism (Sus scrofa [1]): 4.8
- Coronary flow (Canis familiaris [3]): 105

SMILES: C1CCC(NCCC23CC4CC(CC(C4)C2)C3)CC1.O=C(O)/C=C\C(=O)O
- Ca2+ antagonism (Sus scrofa [1]): 4.7
- Alpha-adrenolytic activity (Rattus norvegicus [2]): 6.75
- Coronary flow (Canis familiaris [3]): 99

SMILES: C1CCC(NCCCC(C2CCCCC2)C2CCCCC2)CC1.Cl
- Ca2+ antagonism (Sus scrofa [1]): 4.6
- Alpha-adrenolytic activity (Rattus norvegicus [2]): 6.05
- Coronary flow (Canis familiaris [3]): 95.5

SMILES: CC(CCc1ccccc1)NCCC(C1CCCCC1)C1CCCCC1 (stereo not given)
- Ca2+ antagonism (Sus scrofa [4]): Insoluble
- Coronary flow (Canis familiaris [5]): Insoluble
- Alpha-adrenolytic activity (Rattus norvegicus [6]): Insoluble

SMILES: C1CCC(NCCC(C2CCCCC2)C2CCCCC2)CC1.Cl
- Ca2+ antagonism (Sus scrofa [1]): 4.85
- Alpha-adrenolytic activity (Rattus norvegicus [2]): 7.25
- Coronary flow (Canis familiaris [3]): 130

SMILES: COc1ccc(CCNCC(c2ccccc2)C2CCCCC2)cc1OC.O=C(O)/C=C\C(=O)O (stereo not given)
- Alpha-adrenolytic activity (Rattus norvegicus [7]): 7.25
- Ca2+ antagonism (Sus scrofa [1]): 3.6
- Coronary flow (Canis familiaris [3]): 73

SMILES: CC(Cc1ccccc1)NCCC12CC3CC(CC(C3)C1)C2.O=C(O)/C=C\C(=O)O (stereo not given)
- Ca2+ antagonism (Sus scrofa [1]): 4.85
- Alpha-adrenolytic activity (Rattus norvegicus [2]): 7.3
- Coronary flow (Canis familiaris [3]): 146

SMILES: CC(C)(C)NCC(c1ccccc1)C1CCCCC1.Cl (stereo not given)
- Ca2+ antagonism (Sus scrofa [1]): <4.5
- Alpha-adrenolytic activity (Rattus norvegicus [2]): 7.25
- Coronary flow (Canis familiaris [3]): 104.5

SMILES: CC(Cc1ccccc1)NCCC(C1CCCCC1)C1CCCCC1.O=C(O)/C=C\C(=O)O (stereo not given)
- Ca2+ antagonism (Sus scrofa [1]): 5.2
- Alpha-adrenolytic activity (Rattus norvegicus [2]): <5
- Coronary flow (Canis familiaris [3]): 42

SMILES: CC(CCc1ccccc1)NCCC12CC3CC(CC(C3)C1)C2.O=C(O)/C=C\C(=O)O (stereo not given)
- Ca2+ antagonism (Sus scrofa [1]): 5.1
- Alpha-adrenolytic activity (Rattus norvegicus [2]): 7.15
- Coronary flow (Canis familiaris [3]): 215

SMILES: CC(Cc1ccccc1)NCC(c1ccccc1)C1CCCCC1.O=C(O)/C=C\C(=O)O (stereo not given)
- Ca2+ antagonism (Sus scrofa [1]): 6.2
- Alpha-adrenolytic activity (Rattus norvegicus [2]): 6.9
- Coronary flow (Canis familiaris [3]): 157

SMILES: Cl.Oc1ccc(C(CNC2CCCCC2)C2CCCCC2)cc1 (stereo not given)
- Alpha-adrenolytic activity (Rattus norvegicus [7]): 7.1
- Ca2+ antagonism (Sus scrofa [1]): 4.5
- Coronary flow (Canis familiaris [3]): 133.5

SMILES: COc1ccc(CC(C)NCC(c2ccccc2)C2CCCCC2)cc1.O=C(O)/C=C\C(=O)O (stereo not given)
- Alpha-adrenolytic activity (Rattus norvegicus [7]): 6
- Ca2+ antagonism (Sus scrofa [1]): 5.1
- Coronary flow (Canis familiaris [3]): 100.5

SMILES: COc1ccc(CCNCCC(C2CCCCC2)C2CCCCC2)cc1OC.O=C(O)/C=C\C(=O)O
- Alpha-adrenolytic activity (Rattus norvegicus [7]): 6.3
- Ca2+ antagonism (Sus scrofa [1]): 4.1
- Coronary flow (Canis familiaris [3]): 44.5

SMILES: O=[N+]([O-])O.c1ccc(C(CNC2CCCCC2)C2CCCCC2)cc1 (stereo not given)
- Ca2+ antagonism (Sus scrofa [1]): 4.6
- Alpha-adrenolytic activity (Rattus norvegicus [2]): 7.9
- Coronary flow (Canis familiaris [3]): 62

SMILES: CC(CCc1ccccc1)NCC(c1ccccc1)C1CCCCC1.O=C(O)/C=C\C(=O)O (stereo not given)
- Ca2+ antagonism (Sus scrofa [1]): 6.1
- Alpha-adrenolytic activity (Rattus norvegicus [2]): 7.6
- Coronary flow (Canis familiaris [3]): 71.5

SMILES: C1CCC(C(CC2CCCCN2)C2CCCCC2)CC1 (stereo not given) [PERHEXILINE]
- Ca2+ antagonism (Sus scrofa [1]): 5.2
- Alpha-adrenolytic activity (Rattus norvegicus [2]): 6.7
- Coronary flow (Canis familiaris [3]): 37.5

SMILES: Cc1ccc(C(CNC2CCCCC2)C2CCCCC2)cc1.O=C(O)/C=C\C(=O)O (stereo not given)
- Ca2+ antagonism (Sus scrofa [1]): 6
- Alpha-adrenolytic activity (Rattus norvegicus [2]): 6.55
- Coronary flow (Canis familiaris [3]): 68

SMILES: CN(CCC(C1CCCCC1)C1CCCCC1)C1CCCCC1.O=C(O)/C=C\C(=O)O
- Ca2+ antagonism (Sus scrofa [1]): 4.85
- Alpha-adrenolytic activity (Rattus norvegicus [2]): 6.15
- Coronary flow (Canis familiaris [3]): 67

SMILES: CN1CCCCC1CC(C1CCCCC1)C1CCCCC1 (stereo not given)
- Ca2+ antagonism (Sus scrofa [1]): 5.3
- Alpha-adrenolytic activity (Rattus norvegicus [2]): 6.9
- Coronary flow (Canis familiaris [3]): 135

SMILES: O=[N+]([O-])O.c1ccc(C(CNC2CCCC2)C2CCCCC2)cc1 (stereo not given)
- Ca2+ antagonism (Sus scrofa [1]): 6.2
- Alpha-adrenolytic activity (Rattus norvegicus [2]): 5.9
- Coronary flow (Canis familiaris [3]): 38.5
